Measurements reported in ChEMBL document CHEMBL3085676, “Self-assembly to function: design, synthesis, and broad spectrum antimicrobial properties of short hybrid E-vinylogous lipopeptides” (J Med Chem, 2013).
Values after ≈ are worked out from the molar mass of the structure shown. Active and inactive are the calls of the source. The calls are words filed in the database; no cut-off is given here. Where a SMILES comes first, the peptide text is derived from it. The star is where a group is joined. Octanoyl = CCCCCCCC(=O)*

Columns and labels:
[1] = system: Salmonella typhimurium; assay: Antibacterial activity against Salmonella typhimurium NCIM 2501 after 18 to 20 hrs by broth dilution assay; type: functional, Salmonella enterica subsp. enterica serovar Typhimurium; settings: Salmonella enterica
In short: (§1)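 Two-fold serial dilutions in Mueller-Hinton broth, run in triplicate. Overnight 37 °C cultures diluted to 10⁶ CFU/mL and added 1:1 to the peptide, then incubated at 37 °C for 18-20 h. Growth was read as absorbance at 492 nm against no-peptide controls. MIC taken as the lowest concentration giving complete inhibition or killing. Reproducible across three independent triplicates.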

[2] = Hemolytic activity in human RBC after 1 hr; type: ADME, cell-based; settings: erythrocyte
In short: (§2)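 Fresh EDTA-collected human RBCs washed four times in Tris-buffered saline (10 mM Tris, 150 mM NaCl, pH 7.2) and used at 4% v/v, mixed 1:1 with two-fold serially diluted peptide (top 100 µg/ml before mixing). Incubated at 37 °C for 1 h and centrifuged; supernatant hemoglobin read at 540 nm. Buffer and 1% Triton-X served as negative and positive controls. Percent hemolysis = (A−A_N)/(A_P−A_N)×100. Run in duplicate.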

[3] = system: Staphylococcus aureus; assay: Antibacterial activity against Staphylococcus aureus NCIM 5021 after 18 to 20 hrs by broth dilution assay; type: functional; in short: as §1
[4] = system: Saccharomyces cerevisiae; assay: Antifungal activity against Saccharomyces cerevisiae NCIM 3454 after 48 to 72 hrs; type: functional
In short: (§3)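 Peptide in water was serially diluted two-fold in potato dextrose broth and mixed 1:1 with yeast suspension at 2×10³ CFU/ml. Incubated at 25 °C for 48-72 h, with growth read as absorbance at 620 nm against a peptide-free culture. MIC was the lowest concentration giving complete growth inhibition. Run in triplicate.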

[5] = system: Escherichia coli; assay: Antibacterial activity against Escherichia coli K-12 NCIM 2563 after 18 to 20 hrs by broth dilution assay; type: functional; in short: as §1
[6] = system: Escherichia coli; assay: Antibacterial activity against Escherichia coli NCIM 2065 after 18 to 20 hrs by broth dilution assay; type: functional; in short: as §1
[7] = system: Escherichia coli; assay: Antibacterial activity against Escherichia coli K-12 NCIM 2563 assessed as disruption of cell membrane at 50 uM after 1 hr by atomic force microscopic analysis; type: functional, organism-based
In short: (§4)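 E. coli grown in MHB and C. albicans in potato dextrose broth were pelleted and resuspended in deionized water. Cells incubated with 50 µM peptide at 37 °C for 1 h, dried 30 min at 25 °C on poly-L-lysine glass, and imaged by AFM in intermittent contact mode. Peptide-free cells served as control.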

[8] = system: Klebsiella pneumoniae; assay: Antibacterial activity against Klebsiella pneumoniae NCIM 2957 after 18 to 20 hrs by broth dilution assay; type: functional; in short: as §1
[9] = system: Nakaseomyces glabratus; assay: Antifungal activity against Candida glabrata NCIM 3237 after 48 to 72 hrs; type: functional; in short: as §3
[10] = system: Pseudomonas aeruginosa; assay: Antibacterial activity against Pseudomonas aeruginosa NCIM 5029 after 18 to 20 hrs by broth dilution assay; type: functional; in short: as §1
[11] = system: Cryptococcus neoformans; assay: Antifungal activity against Cryptococcus neoformans NCIM 3542 after 48 to 72 hrs; type: functional; in short: as §3
[12] = system: Candida albicans; assay: Antifungal activity against Candida albicans NCIM 3471 after 48 to 72 hrs; type: functional; in short: as §3
[13] = system: Candida albicans; assay: Antifungal activity against Candida albicans NCIM 3471 assessed as disruption of cell membrane by atomic force microscopic analysis; type: functional, organism-based; in short: as §4
[14] = Hemolytic activity in human RBC at 100 ug/ml after 1 hr; type: ADME, cell-based; settings: erythrocyte; in short: as §2
[15] = system: Escherichia coli; assay: Antibacterial activity against Escherichia coli expressing pUC19 plasmid assessed as disruption of cytoplasmic membrane at 20 ug/mL after 1 hr by beta-galactosidase leakage assay; type: functional, organism-based
In short: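 E. coli TOP10 transformed with pUC19 (lacZ) grown in LB with 100 µg/ml ampicillin at 37 °C to A660 0.6, then washed three times. Peptide stock (200 µg/ml) added 1:10 to cells and incubated at 37 °C for 1 h. After centrifugation, supernatant was mixed with 4-methylumbelliferyl substrate and fluorescence followed for 1 h. Initial velocities used; water blank; triplicates.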

[16] = system: Escherichia coli; assay: Antibacterial activity against Escherichia coli K-12 NCIM 2563 at 50 uM after 60 mins by FITC uptake assay; type: functional, organism-based
In short: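 E. coli grown in MHB to OD 0.6, washed, and suspended at 2×10⁷ cfu/ml in 10 mM sodium phosphate pH 7.4. Cells incubated with 50 µM peptide at 37 °C for 60 min, then immobilized on poly-L-lysine slides for 50 min at 30 °C. FITC (10 µg/ml) added, slides washed, and cells examined by fluorescence microscopy. Solvent-treated control.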

Compound | MIC [1] [µg/mL] | HD10 [2] [µg/mL] | MIC [3] [µg/mL] | MIC [4] [µg/mL] | MIC [5] [µg/mL] | MIC [6] [µg/mL] | Activity [7] | MIC [8] [µg/mL] | MIC [9] [µg/mL] | MIC [10] [µg/mL] | MIC [11] [µg/mL] | MIC [12] [µg/mL] | Activity [13] | Activity [14] | Activity [15] | Activity [16]
CCCCCCCC(=O)N[C@@H](C)/C=C/C(=O)N[C@@H](CCCNC(=N)N)C(=O)N[C@@H](C)/C=C/C(=O)N[C@@H](CCCNC(=N)N)C(N)=O | > 100 | 52 | > 100 | > 100 | > 100 | > 100 | Active | > 100 | > 100 | > 100 | > 100 | > 100 | Active |  |  | 
CCCCCCCCCCCC(=O)N[C@H](/C=C/C(=O)N[C@@H](CCCCN)C(=O)N[C@H](/C=C/C(=O)N[C@@H](CCCCN)C(N)=O)Cc1ccccc1)Cc1ccccc1 | 25 (≈ 31.2 µM) | < 1.56 | 25 (≈ 31.2 µM) | 6.25 (≈ 7.79 µM) | 25 (≈ 31.2 µM) | 25 (≈ 31.2 µM) | Active | 25 (≈ 31.2 µM) | 6.25 (≈ 7.79 µM) | 25 (≈ 31.2 µM) | 6.25 (≈ 7.79 µM) | 3.12 (≈ 3.89 µM) | Active |  |  | 
CCCCCCCCCCCC(=O)N[C@@H](C)/C=C/C(=O)N[C@@H](CCCNC(=N)N)C(=O)N[C@@H](C)/C=C/C(=O)N[C@@H](CCCNC(=N)N)C(N)=O | 3.12 (≈ 4.42 µM) | 22 | 6.25 (≈ 8.85 µM) | 3.12 (≈ 4.42 µM) | 12.5 (≈ 17.7 µM) | 12.5 (≈ 17.7 µM) | Active | 6.25 (≈ 8.85 µM) | 6.25 (≈ 8.85 µM) | 3.12 (≈ 4.42 µM) | 12.5 (≈ 17.7 µM) | 3.12 (≈ 4.42 µM) | Active |  |  | 
CCCCCCCC(=O)N[C@@H](CC(C)C)C(=O)N[C@@H](CCCCN)C(=O)N[C@H](C(=O)N[C@@H](CCCCN)C(N)=O)C(C)C (Octanoyl-LKVK-NH2) | > 100 |  | > 100 | > 100 | > 100 | > 100 | Active | > 100 | > 100 | > 100 | > 100 | > 100 | Active | Non-toxic |  | 
CCCCCCCC(=O)N[C@@H](C)/C=C/C(=O)N[C@@H](CCCCN)C(=O)N[C@@H](C)/C=C/C(=O)N[C@@H](CCCCN)C(N)=O | > 100 | 58 | > 100 | > 100 | > 100 | > 100 | Active | > 100 | 50 (≈ 84.2 µM) | > 100 | > 100 | > 100 | Active |  |  | 
CCCCCCCC(=O)N[C@H](/C=C/C(=O)N[C@@H](CCCCN)C(=O)N[C@H](/C=C/C(=O)N[C@@H](CCCCN)C(N)=O)C(C)C)CC(C)C | 50 (≈ 75.3 µM) |  | 50 (≈ 75.3 µM) | 50 (≈ 75.3 µM) |  | 12.5 (≈ 18.8 µM) | Active | 25 (≈ 37.7 µM) | 50 (≈ 75.3 µM) | 50 (≈ 75.3 µM) | 6.25 (≈ 9.41 µM) | 25 (≈ 37.7 µM) | Active |  |  | 
CCCCCCCC(=O)N[C@H](/C=C/C(=O)N[C@@H](CCCCN)C(=O)N[C@H](/C=C/C(=O)N[C@@H](CCCCN)C(N)=O)Cc1ccc(O)cc1)Cc1ccc(O)cc1 | 50 (≈ 64.3 µM) | 54 | 50 (≈ 64.3 µM) | 12.5 (≈ 16.1 µM) | 25 (≈ 32.1 µM) | 25 (≈ 32.1 µM) | Active | 50 (≈ 64.3 µM) | 25 (≈ 32.1 µM) | 50 (≈ 64.3 µM) | 25 (≈ 32.1 µM) | 12.5 (≈ 16.1 µM) | Active |  |  | 
CCCCCCCCCCCC(=O)N[C@@H](C)/C=C/C(=O)N[C@@H](CCCCN)C(=O)N[C@@H](C)/C=C/C(=O)N[C@@H](CCCCN)C(N)=O | 6.25 (≈ 9.62 µM) | 48 | 6.25 (≈ 9.62 µM) | 3.12 (≈ 4.8 µM) | 6.25 (≈ 9.62 µM) | 6.25 (≈ 9.62 µM) | Active | 3.12 (≈ 4.8 µM) | 6.25 (≈ 9.62 µM) | 6.25 (≈ 9.62 µM) | 6.25 (≈ 9.62 µM) | 3.12 (≈ 4.8 µM) | Active |  | inactive | 
CCCCCCCC(=O)N[C@H](/C=C/C(=O)N[C@@H](CCCCN)C(=O)N[C@H](/C=C/C(=O)N[C@@H](CCCCN)C(N)=O)Cc1ccccc1)Cc1ccccc1 | 3.12 (≈ 4.18 µM) | 16 | 3.12 (≈ 4.18 µM) | 3.12 (≈ 4.18 µM) | 1.56 (≈ 2.09 µM) | 1.56 (≈ 2.09 µM) | Active | 3.12 (≈ 4.18 µM) | 3.12 (≈ 4.18 µM) | 3.12 (≈ 4.18 µM) | 3.12 (≈ 4.18 µM) | 3.12 (≈ 4.18 µM) | Active |  | Active | Active
CC(=O)N[C@H](/C=C/C(=O)N[C@@H](CCCCN)C(=O)N[C@H](/C=C/C(=O)N[C@@H](CCCCN)C(N)=O)Cc1ccccc1)Cc1ccccc1 | > 100 |  | > 100 | > 100 | > 100 | > 100 | Active | > 100 | > 100 | > 100 | > 100 | > 100 | Active | Non-toxic |  | 
CCCCCCCCCCCC(=O)N[C@H](/C=C/C(=O)N[C@@H](CCCCN)C(=O)N[C@H](/C=C/C(=O)N[C@@H](CCCCN)C(N)=O)Cc1ccc(O)cc1)Cc1ccc(O)cc1 | 3.12 (≈ 3.74 µM) | 2.5 | 3.12 (≈ 3.74 µM) | 3.12 (≈ 3.74 µM) | 6.25 (≈ 7.49 µM) | 6.25 (≈ 7.49 µM) | Active | 3.12 (≈ 3.74 µM) | 3.12 (≈ 3.74 µM) | 3.12 (≈ 3.74 µM) | 6.25 (≈ 7.49 µM) | 1.56 (≈ 1.87 µM) | Active |  | Active | Active
